Screening data: PubChem BioAssay, Broad Institute
KDM4C inh – blocks human GASC-1 (KDM4C) demethylase activity; inhibition, % at 12.5 µM; hit rate 0.15% among 96,000; AID 720574; GST-KDM4C 2-372, H3K9me3 peptide, LANCE TR-FRET;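 active means mean replicate inhibition above about 25%, with at least 55% of replicates also reaching it, limit read from the data, passing the limit was not always enough; inconclusive means only one of those two conditions met; inactive means neither condition met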
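Test system: N-terminal GST-fused human GASC-1 (KDM4C) fragment, residues 2-372; quantity: GASC-1 enzyme at 10 nM final in reaction; dosing: single dose; schedule: 30 min demethylation and 1 h detection at room temperature; signal: LANCE TR-FRET, excitation 340 nm, emissions 618 and 671 nm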
Pf Dd2 growth – P. falciparum Dd2 growth inhibition. AID 1159554. hit rate 2.3% among 94,000. SYBR Green, 72 h; hits give low values. activity change, % at 10 µM; in the data active means activity change below about -80%; inconclusive means no clear call, values can overlap the other calls
T cruzi growth-1 – T. cruzi proliferation inhibition; T. cruzi beta-gal in NIH3T3, GalScreen luminescence, 90 h; inhibition, % at 8.34 µM; hit rate 5.9% among 77,000; AID 624255;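 active means mean inhibition above about 93%, with at least 55% of replicates each passing it, limit read from the data, passing the limit was not always enough; inconclusive means only one of those two conditions holds; inactive means neither condition holds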
IDH1 R132H inh – inhibitors of human IDH1 R132H; AID 624101; O75874; hit rate 0.18% among 70,000; IDH1 R132H reductase, diaphorase/resazurin fluorescence, 60 min; inhibition, % at 10 µM; in the data active means inhibition above about 34%; inconclusive means no clear call, values can overlap the other calls; inactive means below about 11%;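 further: 0% = DMSO and 100% = no enzyme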
Target sequence (O75874 whole entry R132H): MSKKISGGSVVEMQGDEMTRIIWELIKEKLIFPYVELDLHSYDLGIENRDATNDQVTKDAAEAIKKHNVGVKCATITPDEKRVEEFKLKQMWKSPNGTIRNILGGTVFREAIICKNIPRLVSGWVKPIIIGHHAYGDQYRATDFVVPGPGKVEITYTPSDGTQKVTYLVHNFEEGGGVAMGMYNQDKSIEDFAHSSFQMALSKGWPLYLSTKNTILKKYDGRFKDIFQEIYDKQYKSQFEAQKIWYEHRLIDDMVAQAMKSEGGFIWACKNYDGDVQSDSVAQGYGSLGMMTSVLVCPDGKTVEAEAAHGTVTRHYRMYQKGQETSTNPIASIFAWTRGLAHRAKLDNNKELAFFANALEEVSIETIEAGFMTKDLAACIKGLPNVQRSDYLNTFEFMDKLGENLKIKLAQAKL
T cruzi growth-2 – inhibitors of T. cruzi proliferation; AID 651739; inhibition, % at 8.35 µM; T. cruzi beta-gal in NIH3T3, GalScreen luminescence, 90 h; shares compounds with T cruzi growth-1; hit rate 72% among 5,600;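 active means mean replicate inhibition above about 95% and at least 55% of replicates individually reaching it, limit read from the data; inconclusive means only one of the two criteria is met; inactive means neither criterion is met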
T cruzi growth-3 – blocks T. cruzi growth in NIH3T3 host cells. shares compounds with T cruzi growth-1. T. cruzi beta-gal in NIH3T3, GalScreen luminescence, 90 h. inhibition, % at 2.09 µM. hit rate 21% among 5,600;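 active means mean inhibition above about 95%, with at least 55% of replicates also reaching it, limit read from the data; inconclusive means meets just one of the two conditions; inactive means meets neither condition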;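 further: plate controls were neutral control median for no effect and positive control median for full effect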
NIH3T3 tox – NIH/3T3 (mouse) viability loss | cytotoxicity (signal decrease), % at 8.35 µM | hit rate 14% among 5,600 | AID 651742 | NIH/3T3 viability, CellTiter-Glo ATP luminescence, 90 h | shares compounds with T cruzi growth-1;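 active means mean signal decrease across replicates above about 35% based on untreated-well scatter, with enough replicates individually passing, limit read from the data; inconclusive means no rule stated though some were filed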;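 further: 0% = median of neutral control wells and 100% = median of positive control wells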
3T3 cytotox 2 – NIH/3T3 (mouse) viability loss. shares compounds with T cruzi growth-1. NIH/3T3 viability, CellTiter-Glo ATP luminescence, 90 h. inhibition, % at 24.9 µM. hit rate 56% among 5,600. AID 651744;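 active means mean loss of cell viability signal at or above a set limit, and enough replicates individually reaching it; inconclusive means meets only the mean limit or only the replicate share; inactive means meets neither condition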;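 further: 0% = median of neutral control wells and 100% = median of positive control wells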
* = called active by the depositor; ? = inconclusive; / = no result given. An excerpt weighted towards active compounds, which were near 5.8% of everything screened.

SMILES	KDM4C inh	Pf Dd2 growth	T cruzi growth-1	IDH1 R132H inh	T cruzi growth-2	T cruzi growth-3	NIH3T3 tox	3T3 cytotox 2
C=CCn1c(CSc2nc(N)cc(N)n2)n[nH]c1=S	/	/	/	1	/	/	/	/
O=C(c1cccc(F)c1)N1CCCCN2[C@H](CO)[C@H](c3ccc(C#CC4(O)CCCC4)cc3)[C@@H]2C1	0	3	?	/	109*	76	25	11
COc1ccc(NC(=O)N2CCCCN3[C@H](C2)[C@@H](c2ccc(C#Cc4ccccc4)cc2)[C@@H]3CO)cc1	/	-73	?	/	104*	119*	60*	104*
C[C@H]1CN([C@@H](C)CO)C(=O)c2cc(C#Cc3ccccc3)cnc2O[C@@H]1CN(C)S(=O)(=O)c1ccccc1F	/	-49	?	0	108*	68	37*	36*
C[C@@H]1CN([C@@H](C)CO)C(=O)c2c(c3ccccc3n2C)-c2ccccc2CO[C@H]1CN(C)S(=O)(=O)c1ccc(F)cc1	1	-54	70	/	/	/	/	/
C[C@@H]1CCCCO[C@H](CN(C)C(=O)Nc2ccc(C(F)(F)F)cc2)[C@H](C)CN([C@@H](C)CO)C(=O)c2cc(NS(=O)(=O)c3ccc(F)cc3)ccc2O1	0	-46	79	-1	/	/	/	/
C/C=C/c1ccc([C@@H]2[C@H](C#N)N(C(=O)Cc3ccccn3)[C@H]2CO)cc1	-1	-32	91	/	/	/	/	/
CCS(=O)(=O)N1CCCCN2[C@@H](CO)[C@@H](c3ccc(-c4ccc(C#N)cc4)cc3)[C@@H]2C1	-2	-51	99*	/	65	24	17	39*
CN(CC(=O)Nc1cccc2ccccc12)S(=O)(=O)c1ccc(F)cc1	/	/	/	0	/	/	/	/
CCN(CC)C(=O)c1cc(-c2ccc(Cl)c(Cl)c2)on1	/	/	/	0	/	/	/	/
O=C(Nc1ccc(F)cc1)N1CCCCN2[C@H](CO)[C@@H](c3ccc(-c4ccccc4F)cc3)[C@@H]2C1	/	-31	112*	/	101*	104*	32	104*
NC(=O)CSc1nc2sc3c(c2c(=O)n1Cc1ccccc1)CCCC3	/	/	/	0	/	/	/	/
COc1ccc2c(c1)c(/C=C/c1nc3ccc(I)cc3c(=O)n1CCCO)c(C)n2C	/	/	/	0	/	/	/	/
Cc1ccccc1S(=O)(=O)N1[C@H](C#N)[C@H](c2ccc(C#CC3CCCCC3)cc2)[C@@H]1CO	-2	-44	84	/	/	/	/	/
COc1ccc(NC(=O)Nc2ccc3c(c2)C(=O)N([C@H](C)CO)C[C@@H](C)[C@H](CN(C)S(=O)(=O)c2ccc(OC)cc2)OCCCC[C@@H](C)O3)cc1	1	-73	105*	1	109*	49	-27	-17
O=C(O)[C@H]1[C@H](CO)[C@H]2Cn3c(ccc(/C=C/c4ccccc4)c3=O)[C@H]2N1Cc1ccc2c(c1)OCO2	13	/	127*	/	88	65	30	63*
CN1c2ccc(-c3ccccc3F)cc2[C@@H]2[C@@H](CCN2C(=O)Cc2ccccn2)[C@@H]1CO	4	-49	104*	/	101*	40	6	17
O=C(COc1ccc(C(=O)Nc2ccc(Cl)cc2)cc1)Nc1ccccc1C(F)(F)F	/	/	/	0	/	/	/	/
COc1cccc(CN2CC3(CN(CC4CC4)C3)c3c([nH]c4cc(OC)ccc34)[C@@H]2CO)c1	-1	-58	/	/	/	/	/	/
C[C@@H]1CN([C@@H](C)CO)C(=O)c2cc(NC(=O)c3ccncc3)ccc2O[C@@H](C)CCCCO[C@H]1CN(C)C(=O)Nc1cccc2ccccc12	-2	-80	44	1	/	/	/	/
Cc1ccccc1-c1ccc([C@@H]2[C@H](CO)N3CCCCN(C(=O)CN4CCOCC4)C[C@@H]23)cc1	2	-34	101*	/	84	47	36*	32*
N#C[C@H]1[C@H](c2ccc(C#Cc3ccccc3F)cc2)[C@H](CO)N1C(=O)C1CC1	-2	-9	50	/	/	/	/	/
C[C@@H]1CN([C@@H](C)CO)C(=O)c2cc(C#CC3CCCC3)cnc2O[C@H]1CN(C)S(=O)(=O)c1cccc(F)c1	2	-42	115*	0	103*	92	27	86*
COc1ccc(-c2ccc(C#N)c(SCC(=O)Nc3cc(OC)c(OC)c(OC)c3)n2)cc1	/	/	/	0	/	/	/	/
C[C@H]1CN([C@@H](C)CO)S(=O)(=O)c2ccc(C3=CCCC3)cc2O[C@H]1CN(C)Cc1ccccc1F	-3	-44	94	0	/	/	/	/
SMILES	KDM4C inh	Pf Dd2 growth	T cruzi growth-1	IDH1 R132H inh	T cruzi growth-2	T cruzi growth-3	NIH3T3 tox	3T3 cytotox 2
C[C@@H]1CCCCO[C@@H](CN(C)Cc2ccccc2)[C@H](C)CN([C@@H](C)CO)C(=O)c2cc(NC(=O)Nc3ccc(F)cc3)ccc2O1	1	?	?	-1	103*	44	10	105*
CCOC(=O)COc1cccc(-c2nc3ccccc3s2)c1	/	/	/	0	/	/	/	/
N#C[C@H]1[C@H](c2ccc(C#CC3CCCC3)cc2)[C@H](CO)N1C(=O)Cc1ccccn1	0	-43	/	/	/	/	/	/
C[C@H]1CN([C@@H](C)CO)S(=O)(=O)c2ccc(C3=CCCC3)cc2O[C@@H]1CN(C)Cc1cccnc1	2	-63	103*	7	105*	104*	55*	63*
Cc1cc(C(=O)O)ccc1NC(=O)CNC(=O)C1CCCCC1	/	/	/	0	/	/	/	/
O=C(c1ccc(F)cc1)N1CCCCN2[C@H](C1)[C@@H](c1ccc(/C=C/c3ccccc3)cc1)[C@@H]2CO	-1	-18	99*	/	109*	79	33	32*
C[C@@H]1CCCCO[C@H](CN(C)CC2CCCCC2)[C@H](C)CN([C@H](C)CO)C(=O)c2cc(NC(=O)Nc3ccccc3)ccc2O1	-2	?	?	/	102*	90	28	105*
COc1ccc(NC(=O)CN(c2ccccc2F)S(C)(=O)=O)cc1Cl	/	/	/	0	/	/	/	/
C[C@H](CO)N1C[C@H](C)[C@H](CN(C)S(=O)(=O)c2ccc(F)cc2)OCCCC[C@H](C)Oc2ccc(NS(=O)(=O)c3ccc(F)cc3)cc2C1=O	1	-45	119*	/	103*	91	8	-15
COc1ccc(NC(=O)N(C)C[C@@H]2OCc3ccccc3-c3c(n(C)c4ccccc34)C(=O)N([C@H](C)CO)C[C@@H]2C)c(OC)c1	-1	30	17	/	/	/	/	/
CCCN1C[C@@H](C)[C@H](OC)CN(C)C(=O)c2cc(NS(=O)(=O)c3ccccc3)ccc2OC[C@@H]1C	3	-5	-12	0	/	/	/	/
